Shown are actives, neighbours in structure and some others; about 2% of the full set was active somewhere.
DNA FID counter = fluorescent intercalator displacement, NS3 helicase counter-screen; DNA fluorescent intercalator displacement, fluorescence; inhibition, % at 7.9 µM; 290,000 compounds, 0.17% hits; AID 1845; in the data active = inhibition above about 37%;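 note: 0% = vehicle and 100% = reference compound; higher means more ethidium bromide displaced from hairpin DNA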
GPR7 antag = blocks human GPR7 receptor signaling | AID 1861 | GPR7-expressing cells, fluorescence antagonist assay | inhibition, % at 4.4 µM | 290,000 compounds, 1.1% hits; in the data active = inhibition above about 16%, passing the limit was not always enough;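 note: cells stimulated with the agonist NPW; 0% = agonist with vehicle and 100% = vehicle without agonist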
Target sequence (P48145 whole entry, looked up): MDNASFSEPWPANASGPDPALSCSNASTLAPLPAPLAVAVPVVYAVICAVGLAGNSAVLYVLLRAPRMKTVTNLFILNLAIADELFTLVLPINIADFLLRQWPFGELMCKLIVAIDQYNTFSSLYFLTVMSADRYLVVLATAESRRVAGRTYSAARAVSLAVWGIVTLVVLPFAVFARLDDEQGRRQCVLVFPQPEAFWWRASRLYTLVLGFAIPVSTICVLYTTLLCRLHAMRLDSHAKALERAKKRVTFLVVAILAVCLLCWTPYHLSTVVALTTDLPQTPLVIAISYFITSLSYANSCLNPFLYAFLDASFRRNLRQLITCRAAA
NS3 helicase inh = inhibitors of Hepatitis C virus NS3 helicase; 290,000 compounds, 0.56% hits; inhibition, % at 10.9 µM; NS3 helicase DNA unwinding, Cy5 molecular beacon fluorescence;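 active = inhibition above the mean of all tested compounds plus 3 SD, set per campaign, cut at about 35% in these data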;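 note: 0% = DMSO wells and 100% = thioflavine S control wells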
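System: NS3 helicase fragment of HCV / Schedule: 1 h at 25 °C / Control set: DMSO alone as 0% and 110 µM thioflavine S as 100% / Reagent: Cy5/quencher beacon DNA duplex and ATP to start / Technique: Cy5 fluorescence / Replication: singlicate / Evaluation: % inhibition of end-to-start signal ratio versus controls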
ZTA counter = counter-screen for EBNA-1 inhibitors: inhibitors of Epstein-Barr virus ZTA; AID 2234; inhibition, % at 11 µM; P03206; ZTA-DNA binding, fluorescence polarization; 320,000 compounds, 0.15% hits; in the data active = inhibition above about 33%
Target sequence (P03206 whole entry, looked up): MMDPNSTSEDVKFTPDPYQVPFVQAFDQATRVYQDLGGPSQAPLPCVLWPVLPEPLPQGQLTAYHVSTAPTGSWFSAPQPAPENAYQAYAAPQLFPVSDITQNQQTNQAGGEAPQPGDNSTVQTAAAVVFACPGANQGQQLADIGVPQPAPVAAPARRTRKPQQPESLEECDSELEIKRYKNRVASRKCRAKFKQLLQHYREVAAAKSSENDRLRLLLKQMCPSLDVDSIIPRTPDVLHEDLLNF
EBNA-1 inhibitor = blocks EBNA-1 binding to DNA. EBNA-1 DNA binding, fluorescence polarization. inhibition, % at 14.8 µM. 300,000 compounds, 0.34% hits. AID 1950; in the data active = inhibition above about 28%
GPR7 antag conf = human GPR7 antagonism, confirmation assay; shares compounds with GPR7 antag; GPR7-expressing cells, calcium fluorescence antagonist mode; inhibition, % at 4.4 µM; 2,400 compounds, 52% hits; AID 1952; in the data active = inhibition above about 24%;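 note: stimulated with the GPR7 agonist NPW; 0% = agonist plus vehicle and 100% = vehicle alone without agonist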
MCHR1 antag = MCHR1 (human) antagonism in GPR7 counter-screen. shares compounds with GPR7 antag. inhibition, % at 4.4 µM. MCHR1-expressing cells, fluorescence antagonist assay. 2,400 compounds, 62% hits. AID 2148; in the data active = inhibition above about 22%;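 note: 0% = vehicle with agonist and 100% = vehicle without agonist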
* hit, by the source's call; . = no result given.

SMILES | DNA FID counter | GPR7 antag | NS3 helicase inh | ZTA counter | EBNA-1 inhibitor | GPR7 antag conf | MCHR1 antag
COc1ccc(CC(=O)OCC(=O)N(C)C2CCS(=O)(=O)C2)cc1OC (stereo unspecified) | . | . | . | -5 | -6 | . | .
COCCNCCCOc1ccc(Cl)cc1Br | 17 | -1 | -4 | -3 | -4 | . | .
COc1ccc(NS(=O)(=O)c2cccc(C(=O)NNC(=O)c3ccccc3OC)c2)cc1 | . | . | . | -9 | 2 | . | .
O=C(Nc1ccc2ccccc2c1)c1ccccc1O | 0 | 30* | -12 | -9 | 6 | 39* | 53*
CCCCN1/C(=C/c2ccc3ccccc3[n+]2CC)Sc2ccccc21 | 4 | 85* | -58 | . | . | 81* | 79*
Cc1cccc(N2CCN(C(=O)c3ccc(CS(=O)Cc4cccc(Cl)c4)o3)CC2)c1C (stereo unspecified) | -48 | 42* | 10 | 6 | -5 | 11 | 31*
CC(NCc1ccc(OCc2ccc(Cl)cc2)cc1)C(O)c1ccccc1 (stereo unspecified) | 27 | 27* | -62 | 1 | -4 | 58* | 81*
CCC(=O)c1cn([C@H](CCC(OC)OC)CC(=O)OC(C)(C)C)cc1CC | . | . | . | -12 | -13 | . | .
COc1cc(NC(=O)c2cc3c(CO)cnc(C)c3oc2=Nc2cccc(C(N)=O)c2)cc(OC)c1 | -12 | -20 | 8 | 8 | 1 | . | .
O=c1[nH]cc(S(=O)(=O)N2CCN(c3cccc(Cl)c3)CC2)c(=O)[nH]1 | . | . | . | 7 | -8 | . | .
COc1ccccc1/C=c1\sc2nc(-c3ccco3)nn2c1=O | -10 | -6 | 16 | 1 | -11 | . | .
Cn1c(=O)oc2cc(S(=O)(=O)N3CCN(c4ccccn4)CC3)ccc21 | 1 | 26* | 12 | -3 | 1 | -3 | -4
CC(C)c1cccc(C(C)C)c1NC(=O)Cn1c(=O)cnc2ccccc21 | -16 | 22* | 10 | -3 | 1 | 10 | 13
Cc1cc(-c2ccc(C)c(S(=O)(=O)N3CCN(c4ccccn4)CC3)c2)on1 | -36 | 28* | -27 | -1 | -9 | 32* | 62*
CC1CN(C(=O)c2ccc(NS(=O)(=O)c3ccc(C(C)(C)C)cc3)cc2)CC(C)O1 (stereo unspecified) | -41 | 33* | -5 | . | . | 32* | 42*
COC(=O)[C@@H](Cc1c[nH]c2ccccc12)NC(=O)CCC(=O)c1ccc(Br)cc1 | -28 | . | -8 | 0 | 6 | . | 14
Cn1nnnc1SCCNCc1cc(Cl)ccc1OCc1ccccc1 | 4 | 24* | -18 | -7 | -6 | 24 | 44*
CCOC(=O)C1CCN(Cc2cc(=O)oc3c(C)c(C)ccc23)CC1 | -29 | -2 | -4 | -14 | -5 | . | .
CN1N=C(C(=O)N2CCc3c([nH]c4ccccc34)C2c2ccccc2Cl)CCC1=O (stereo unspecified) | -27 | 4 | -6 | 7 | -10 | . | .
CC1CCCC(C)N1C(=O)c1ccc(S(=O)(=O)NCc2ccco2)cc1 (stereo unspecified) | -32 | 31* | 1 | 6 | -14 | 4 | 23*
O=C(Nc1ccccc1)Nc1ccc2nnsc2c1 | 5 | 33* | -4 | 1 | -1 | 28* | 62*
Cc1ccc(-c2cc(C(=O)N/N=C/c3c[nH]c4ccccc34)[nH]n2)cc1 | 7 | 34* | 8 | . | . | 18 | 35*
O=C(COc1ccccc1Cl)N1CCc2ccccc2C1 | -27 | 0 | -1 | 12 | -4 | . | .
CC1(c2ccc(OC(F)F)cc2)NC(=O)N(CC(=O)Nc2ccc(Cl)cc2F)C1=O (stereo unspecified) | -9 | 55* | -9 | 5 | 7 | 67* | 64*
O=C(NC1CCCCC1)C(c1ccc(F)cc1)N(Cc1ccco1)C(=O)c1ccccn1 (stereo unspecified) | -15 | 26* | 3 | 1 | 1 | 6 | 12
SMILES | DNA FID counter | GPR7 antag | NS3 helicase inh | ZTA counter | EBNA-1 inhibitor | GPR7 antag conf | MCHR1 antag
COC(=O)c1cccc(NC(=O)c2cnn(C)c2)c1 | . | . | . | 15 | 7 | . | .
COc1ccc(N=C2SCC(c3ccc([N+](=O)[O-])cc3)=NN2CCO)cc1 | -8 | 32* | -9 | 1 | -4 | 28* | 40*
Cc1ccc(S(=O)(=O)N2CCCCC2)cc1C(=O)N(C)CCOc1ccccc1 | -40 | 23* | -6 | -16 | 11 | 20 | 22*
CC(=O)c1ccc(NC(=O)CC2Nc3cccc4cccc(c34)NC2=O)cc1 (stereo unspecified) | -15 | 18 | 35 | 2 | -22 | . | .
CCc1c(O)nc2ccccn2c1=O | -3 | -6 | 10 | -12 | 1 | . | .
O=S(=O)(c1ccc(F)cc1)N1CCN(CC2CC3C=CC2C3)CC1 (stereo unspecified) | -4 | -3 | -7 | -4 | -7 | . | .
NS(=O)(=O)c1ccc(CCNC(=O)CC(c2ccccc2)c2ccccc2)cc1 | -15 | -7 | 20 | 8 | 3 | . | .
COc1cccc(CN(C)C(=O)c2cc(COc3c(F)cccc3F)on2)c1 | -26 | 4 | -11 | 7 | 7 | . | .
Clc1ccc2c(NCc3ccccc3)ccnc2c1 | -5 | 14 | -12 | -1 | 10 | . | .
Cc1ccc(NC(=O)CN(C)C2CCCCC2)cc1Cl | 23 | 25* | -4 | . | . | 21 | 24*
CS(=O)c1nc(-c2ccc(Br)cc2)cc(-c2ccccc2)c1C#N (stereo unspecified) | -13 | 54* | -1 | 0 | -6 | 97* | 101*
O=c1oc2ccccc2c2oc3cc(O)c(O)cc3c12 | 3 | 14 | 30 | 12 | 8 | . | .
O=C(/C=C/c1ccccc1)NC(=S)NNC(=O)c1cccnc1 | -6 | -1 | 12 | 7 | 6 | . | .
CC(=O)c1ccc(NC(=O)Nc2cccc(Cl)c2)cc1 | 5 | 29* | 0 | -25 | -12 | 37* | 67*
CNC(=S)N1N=C(c2ccc(Br)cc2)CC1c1ccc(N(C)C)cc1 (stereo unspecified) | -17 | 6 | -4 | -7 | -16 | . | .
CCC(=O)N(c1nnc(SCC(=O)Nc2ccccc2Cl)s1)C1CC1 | . | . | . | 4 | . | . | .
Cc1ccc(CN(Cc2cc3cccc(C)c3[nH]c2=O)C(=S)NCCCN(C)C)cc1 | 32 | 36* | -73 | 7 | -5 | 47* | 30*
O=C(CCC1CCCN(C(=O)c2cc3ccccc3o2)C1)NCc1ccc(F)c(F)c1 (stereo unspecified) | -37 | -5 | -19 | -2 | 11 | . | .
COc1ccc(NC(=O)CSc2nnc(Cc3ccc(C)cc3)c(=O)n2N)cc1OC | . | . | . | 2 | -11 | . | .
Cc1nnc(N(Cc2ccco2)C(=O)c2cccc(C#N)c2)s1 | -1 | -1 | -3 | -6 | 1 | . | .

Compound activity: PubChem BioAssay, The Scripps Research Institute Molecular Screening Center
